Experimental data reported in ChEMBL document CHEMBL1136016, “Synthesis, biological activity, and molecular modeling investigation of new pyrazolo[4,3-e]-1,2,4-triazolo[1,5-c]pyrimidine derivatives as human A(3) adenosine receptor antagonists” (J Med Chem, 2002).
Blank lines part the entries; values can stand above or below the molecule they belong to.

How the values were obtained:
[1] = target: T1, Adenosine receptor A1 (Homo sapiens, UniProt P30542); experiment: Displacement of [3H]DPCPX from human Adenosine A1 receptor expressed in CHO cells; range 509-712; format: cell-based
T1 sequence (P30542 whole entry): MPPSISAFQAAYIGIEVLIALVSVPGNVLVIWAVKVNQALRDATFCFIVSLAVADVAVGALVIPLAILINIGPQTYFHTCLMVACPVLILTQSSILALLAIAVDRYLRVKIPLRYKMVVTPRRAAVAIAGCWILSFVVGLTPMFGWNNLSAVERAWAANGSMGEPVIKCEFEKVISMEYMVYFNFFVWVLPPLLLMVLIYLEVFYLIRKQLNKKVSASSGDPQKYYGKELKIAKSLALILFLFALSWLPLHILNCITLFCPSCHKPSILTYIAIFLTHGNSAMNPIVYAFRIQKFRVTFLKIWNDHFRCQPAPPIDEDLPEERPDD
Outline: (§1)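 Human recombinant A1 receptor in CHO cell membranes, resuspended in 50 mM Tris HCl pH 7.4. Displacement run 120 min at 25 °C with 1 nM [3H]DPCPX, 50 µg protein per assay, and at least six to eight test concentrations. Nonspecific binding defined with CHA. Bound and free separated on glass-fiber filters; filter radioactivity counted. n = 3-6.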

[2] = target: Adenosine receptors; A2b & A3 (Homo sapiens) (UniProt P29275+P0DMS8); experiment: Selectivity ratio (h2B/hA3); format: protein assay
[3] = target: T2, Adenosine receptor A2b (Homo sapiens, UniProt P29275); experiment: Displacement of [3H]DPCPX from human Adenosine A2B receptor expressed in HEK293 cells; range 211-287; format: cell-based
T2 sequence (P29275 whole entry): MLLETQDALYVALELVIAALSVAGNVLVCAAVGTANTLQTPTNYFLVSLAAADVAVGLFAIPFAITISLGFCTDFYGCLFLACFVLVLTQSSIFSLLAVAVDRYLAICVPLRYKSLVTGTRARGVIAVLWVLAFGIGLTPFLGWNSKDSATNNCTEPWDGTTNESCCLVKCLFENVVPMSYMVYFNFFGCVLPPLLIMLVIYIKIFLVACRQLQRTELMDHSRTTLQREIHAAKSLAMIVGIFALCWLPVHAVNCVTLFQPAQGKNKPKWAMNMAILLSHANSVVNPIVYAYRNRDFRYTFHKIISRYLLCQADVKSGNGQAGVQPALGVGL
Outline: (§2)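 Membranes from HEK-293 cells with human recombinant A2B receptor. Incubation 60 min at 25 °C in 50 mM Tris HCl, 10 mM MgCl2, 1 mM EDTA, 0.1 mM benzamidine, pH 7.4, with 2 IU/mL adenosine deaminase and 40 nM [3H]DPCPX. At least six to eight test concentrations. Nonspecific binding defined with NECA. n = 3-6.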

[4] = target: Adenosine receptors; A1 & A3 (Homo sapiens) (UniProt P30542+P0DMS8); experiment: Selectivity ratio (hA1/hA3); format: protein assay
[5] = target: T3, Adenosine receptor A3 (Homo sapiens, UniProt P0DMS8); experiment: Displacement of [3H]MRE3008-F20 binding at human Adenosine A3 receptor expressed in HEK cells; range 0.77-0.97; format: cell-based, HEK293
T3 sequence (P0DMS8 whole entry): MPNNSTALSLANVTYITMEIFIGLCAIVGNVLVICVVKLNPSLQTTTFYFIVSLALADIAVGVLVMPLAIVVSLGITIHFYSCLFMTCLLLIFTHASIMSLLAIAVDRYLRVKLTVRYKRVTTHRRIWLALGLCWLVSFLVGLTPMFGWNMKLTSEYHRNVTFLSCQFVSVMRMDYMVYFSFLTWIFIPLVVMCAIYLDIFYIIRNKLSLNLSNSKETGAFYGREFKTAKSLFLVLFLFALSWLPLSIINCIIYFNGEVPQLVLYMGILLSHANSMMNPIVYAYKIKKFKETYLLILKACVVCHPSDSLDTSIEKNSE

[6] = target: T4, Adenosine receptor A2a (Homo sapiens, UniProt P29274); experiment: Displacement of [3H]SCH-58261 from human Adenosine A2A receptor expressed in HEK293 cells; range 48-78; format: cell-based
T4 sequence (P29274 whole entry): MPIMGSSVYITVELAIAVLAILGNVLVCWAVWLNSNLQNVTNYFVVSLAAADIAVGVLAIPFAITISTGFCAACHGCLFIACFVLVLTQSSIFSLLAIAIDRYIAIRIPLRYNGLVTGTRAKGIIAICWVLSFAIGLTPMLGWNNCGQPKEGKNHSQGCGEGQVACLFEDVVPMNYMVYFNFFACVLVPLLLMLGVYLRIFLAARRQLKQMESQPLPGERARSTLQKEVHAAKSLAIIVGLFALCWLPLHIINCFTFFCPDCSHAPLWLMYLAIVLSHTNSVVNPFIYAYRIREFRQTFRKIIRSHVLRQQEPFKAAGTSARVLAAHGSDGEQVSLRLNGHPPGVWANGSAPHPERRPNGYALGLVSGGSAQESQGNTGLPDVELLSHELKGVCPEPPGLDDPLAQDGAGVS

[7] = target: T4, Adenosine receptor A2a; experiment: Displacement of [3H]SCH-58261 from human Adenosine A2A receptor expressed in HEK293 cells; range 51-55; format: cell-based
[8] = target: T1, Adenosine receptor A1; experiment: Displacement of [3H]DPCPX from human Adenosine A1 receptor expressed in CHO cells; range 346-586; format: cell-based; outline: as §1
[9] = target: T2, Adenosine receptor A2b; experiment: Displacement of [3H]DPCPX from human Adenosine A2B receptor expressed in HEK293 cells; range 178-310; format: cell-based
Outline: (§3)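 HEK-293 membranes expressing the human receptor were incubated 60 min at 25 °C. Six to eight test concentrations were used. Nonspecific binding was set with NECA. n = 3-6.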

[10] = target: T3, Adenosine receptor A3; experiment: biochemical
[11] = target: T1, Adenosine receptor A1; experiment: Displacement of [3H]DPCPX from human Adenosine A1 receptor expressed in CHO cells; format: cell-based; outline: as §1
[12] = target: T2, Adenosine receptor A2b; experiment: Displacement of [3H]DPCPX binding at human Adenosine A2B receptor expressed in HEK293 cells; format: cell-based; outline: as §2
[13] = target: T3, Adenosine receptor A3; experiment: biochemical; remark: listed apart in the source
[14] = target: T4, Adenosine receptor A2a; experiment: Displacement of [3H]SCH-58261 from human Adenosine A2A receptor expressed in HEK293 cells; range 240-388; format: cell-based
[15] = target: T4, Adenosine receptor A2a; experiment: Displacement of [3H]SCH-58261 from human Adenosine A2A receptor expressed in HEK293 cells; range 83-120; format: cell-based
[16] = target: T1, Adenosine receptor A1; experiment: Displacement of [3H]DPCPX from human Adenosine A1 receptor expressed in CHO cells; range 245-319; format: cell-based
[17] = target: T3, Adenosine receptor A3; experiment: Displacement of [3H]MRE3008-F20 binding at human Adenosine A3 receptor expressed in HEK cells; range 0.76-0.98; format: cell-based, HEK293
[18] = target: T2, Adenosine receptor A2b; experiment: Displacement of [3H]DPCPX from human Adenosine A2B receptor expressed in HEK293 cells; range 65-94; format: cell-based
Outline: (§4)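 Competition binding on membranes of HEK-293 cells carrying recombinant human A2B receptor. Incubation 60 min at 25 °C in 50 mM Tris HCl pH 7.4 with 10 mM MgCl2, 1 mM EDTA, 0.1 mM benzamidine and 2 IU/mL adenosine deaminase. Radioligand 40 nM [3H]DPCPX, at least six to eight test concentrations. NECA defined nonspecific binding. Bound ligand separated on glass-fibre filters and counted; n = 3-6.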

[19] = target: T1, Adenosine receptor A1; experiment: Displacement of [3H]-DPCPX from human Adenosine A1 receptor expressed in CHO cells; range 240-368; format: cell-based
[20] = target: T4, Adenosine receptor A2a; experiment: Displacement of [3H]SCH-58261 from human Adenosine A2A receptor expressed in HEK293 cells; range 91-137; format: cell-based
[21] = target: T2, Adenosine receptor A2b; experiment: Displacement of [3H]DPCPX from human Adenosine A2B receptor expressed in HEK293 cells; range 76-98; format: cell-based; outline: as §3
[22] = target: T3, Adenosine receptor A3; experiment: Displacement of [3H]MRE3008-F20 from human Adenosine A3 receptor expressed in HEK cells; range 0.37-0.50; format: cell-based, HEK293
[23] = target: T3, Adenosine receptor A3; experiment: Displacement of [3H]MRE3008-F20 from human Adenosine A3 receptor expressed in HEK cells; range 0.39-0.54; format: cell-based, HEK293
[24] = target: T3, Adenosine receptor A3; experiment: Inhibition of IB-MECA agonist-mediated cAMP production in CHO cell membranes expressing human Adenosine A3 receptor; range 2.7-6.6; format: functional, cell-based
Outline: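 Human A3-CHO membranes (in 50 mM Tris HCl, 10 mM MgCl2, 1 mM EDTA, pH 7.4) were preincubated for 10 min at 37 °C with 5 µM GTP, 0.5 mM Ro 20-1724 and 2.0 IU/mL adenosine deaminase. IB-MECA (100 nM) or antagonist was then added with 1 mM ATP and forskolin for 10 min. The reaction was stopped by 2 min boiling. cAMP was measured by [3H]cAMP competitive protein binding using beef adrenal binding protein, 150 min at 4 °C.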

[25] = target: T2, Adenosine receptor A2b; experiment: Displacement of [3H]DPCPX from human Adenosine A2B receptor expressed in HEK293 cells; range 152-216; format: cell-based; outline: as §4
[26] = target: T1, Adenosine receptor A1; experiment: Displacement of [3H]DPCPX from human Adenosine A1 receptor expressed in CHO cells; range 512-698; format: cell-based
Outline: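 Competition binding on membranes of CHO cells stably expressing human A1 receptor, resuspended in 50 mM Tris HCl pH 7.4. Incubation 120 min at 25 °C with 1 nM [3H]DPCPX, 50 µg protein per assay and at least six to eight test concentrations. CHA defined nonspecific binding. Bound ligand separated on glass-fibre filters and counted; n = 3-6.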

Ki [1]: 602 nM
Ratio [2]: 286
Ki [3]: 246 nM
Ratio [4]: 700
Ki [5]: 0.86 nM
Ki [6]: 60 nM
Structure (SMILES): CCn1cc2c(nc(NC(=O)Nc3ccc(F)cc3)n3nc(-c4ccco4)nc23)n1

Ki [19]: 300 nM
Ki [20]: 111 nM
Ratio [2]: 202
Ratio [4]: 698
Ki [21]: 87 nM
Ki [22]: 0.43 nM
Structure (SMILES): CCCCn1cc2c(nc(NC(=O)Nc3ccc(Cl)cc3)n3nc(-c4ccco4)nc23)n1

More lines, now with the values behind:

Structure (SMILES): CCn1cc2c(nc(NC(=O)Nc3ccc(C(F)(F)F)cc3)n3nc(-c4ccco4)nc23)n1
Ki [7]: 53 nM
Ki [8]: 450 nM
Ki [9]: 235 nM
Ratio [2]: 242
Ratio [4]: 464
Ki [10]: 0.97 nM

Structure (SMILES): CCCn1cc2c(nc(NC(=O)Nc3ccc(S(=O)(=O)O)cc3)n3nc(-c4ccco4)nc23)n1
Ki [11]: > 10000 nM
Ki [12]: > 10000 nM
Ratio [2]: > 333
Ratio [4]: > 333
Ki [13]: 30 nM
Ki [14]: 305 nM

Structure (SMILES): CCCCn1cc2c(nc(NC(=O)Nc3ccccc3Cl)n3nc(-c4ccco4)nc23)n1
Ki [15]: 100 nM
Ki [16]: 280 nM
Ki [17]: 0.86 nM
Ki [18]: 78 nM
Ratio [2]: 91
Ratio [4]: 326

Structure (SMILES): Cn1cc2c(nc(NC(=O)Nc3ccc(Br)cc3)n3nc(-c4ccco4)nc23)n1
Ki [23]: 0.46 nM
Ki [15]: 100 nM
IC50 [24]: 4.2 nM
Ki [25]: 181 nM
Ki [26]: 600 nM
Ratio [2]: 393
Ratio [4]: 1300
